This is an account of results in ChEMBL document CHEMBL4342456, “Preventing Morphine-Seeking Behavior through the Re-Engineering of Vincamine's Biological Activity” (J Med Chem, 2020).

Calls of active or inactive are those of the source. The calls are words filed in the database; no cut-off is given here.

Assay [1] addresses C-C chemokine receptor type 8 (Homo sapiens, UniProt P51685). The assay can be described thus: Antagonist activity at human CCR8 expressed in CHOK1 cells assessed as inhibition in CCL1-induced beta-arrestin 2 recruitment at 20 uM incubated for 30 mins followed by CCL1 addition and measured after 90 or 180 mins by pathhunter beta-arrestin assay relative to control. In kind it is cell-based. The gist of the method:
(§1)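 PathHunter beta-arrestin recruitment, antagonist mode, run at DiscoverX. Cells seeded and held at 37 °C, then preincubated with test sample for 30 min at 37 °C or room temperature (1% vehicle). Agonist then added at EC80 for 90 or 180 min. IC50 comes from concentration–response runs in the same format.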

The target in assay [2] is T1, Muscarinic acetylcholine receptor M4 (Homo sapiens) (UniProt P08173).
T1 sequence (whole entry): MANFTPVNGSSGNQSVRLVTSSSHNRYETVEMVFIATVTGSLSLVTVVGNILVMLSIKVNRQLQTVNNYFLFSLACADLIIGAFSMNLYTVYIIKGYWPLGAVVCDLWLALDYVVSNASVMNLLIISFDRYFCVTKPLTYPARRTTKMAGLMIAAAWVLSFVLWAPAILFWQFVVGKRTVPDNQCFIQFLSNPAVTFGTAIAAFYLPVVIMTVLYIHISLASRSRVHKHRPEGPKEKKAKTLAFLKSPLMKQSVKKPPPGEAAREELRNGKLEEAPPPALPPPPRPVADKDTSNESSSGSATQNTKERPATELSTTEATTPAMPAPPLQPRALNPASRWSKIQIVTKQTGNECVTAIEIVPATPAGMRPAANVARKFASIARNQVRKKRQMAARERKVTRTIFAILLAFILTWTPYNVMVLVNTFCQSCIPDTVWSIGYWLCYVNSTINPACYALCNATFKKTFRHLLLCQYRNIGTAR
The assay can be described thus: Antagonist activity at human Gs/Gi/o-coupled CHRM4 expressed in CHOK1 cells assessed as inhibition in acetylcholine-induced beta-arrestin 2 recruitment at 20 uM incubated for 30 mins followed by acetylcholine addition and measured after 90 or 180 mins by pathhunter beta-arrestin assay relative to control. The class given is cell-based. The gist of the method:
as §1

The target of a further assay is Cannabinoid receptor 1 (Homo sapiens, UniProt P21554). The assay can be described thus: Antagonist activity at human Gi/o-coupled CNR1 expressed in CHOK1 cells assessed as inhibition in CP55940-induced beta-arrestin 2 recruitment at 20 uM incubated for 30 mins followed by CP55940 addition and measured after 90 or 180 mins by pathhunter beta-arrestin assay relative to control. In kind it is cell-based. The gist of the method:
as §1

Another assay deals with Cannabinoid receptor 2 (Homo sapiens, UniProt P34972). The assay can be described thus: Antagonist activity at human Gi/o-coupled CNR2 expressed in CHOK1 cells assessed as inhibition in CP55940-induced beta-arrestin 2 recruitment at 20 uM incubated for 30 mins followed by CP55940 addition and measured after 90 or 180 mins by pathhunter beta-arrestin assay relative to control. The class given is cell-based. The gist of the method:
as §1

The target in assay [3] is C-X-C chemokine receptor type 4 (Homo sapiens) (UniProt P61073). The assay can be described thus: Antagonist activity at human Gi/o-coupled CXCR4 expressed in mouse C2C12 cells assessed as inhibition in CXCL12-induced beta-arrestin 2 recruitment at 20 uM incubated for 30 mins followed by CXCL12 addition and measured after 90 or 180 mins by pathhunter beta-arrestin assay relative to control. The class given is cell-based. A digest of the protocol:
as §1

Assay [4] deals with D(2) dopamine receptor (Homo sapiens) (UniProt P14416). The assay can be described thus: Antagonist activity at human Gi/o-coupled DRD2L expressed in CHOK1 cells assessed as inhibition in dopamine-induced beta-arrestin 2 recruitment at 20 uM incubated for 30 mins followed by dopamine addition and measured after 90 or 180 mins by pathhunter beta-arrestin assay relative to control. The class given is cell-based. A digest of the protocol:
as §1

In assay [5] the target is T2, Glucose-dependent insulinotropic receptor (Homo sapiens) (UniProt Q8TDV5).
T2 sequence (whole entry): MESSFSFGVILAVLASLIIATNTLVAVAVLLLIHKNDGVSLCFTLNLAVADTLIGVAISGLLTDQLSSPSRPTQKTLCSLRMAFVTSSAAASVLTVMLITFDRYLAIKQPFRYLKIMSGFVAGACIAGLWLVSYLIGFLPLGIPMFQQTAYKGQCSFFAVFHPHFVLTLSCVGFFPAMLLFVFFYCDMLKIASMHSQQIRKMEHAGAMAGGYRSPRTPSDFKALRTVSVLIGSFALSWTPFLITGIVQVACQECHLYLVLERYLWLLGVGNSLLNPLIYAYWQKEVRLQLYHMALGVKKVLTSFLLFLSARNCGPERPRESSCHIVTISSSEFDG
The assay can be described thus: Antagonist activity at human GPR119 assessed as inhibition in oleoylethanolamide-induced beta-arrestin 2 recruitment at 20 uM incubated for 30 mins followed by oleoylethanolamide addition and measured after 90 or 180 mins by pathhunter beta-arrestin assay relative to control. The gist of the method:
as §1

For assay [6], the target named is T3, Orexin receptor type 2 (Homo sapiens) (UniProt O43614).
T3 sequence (whole entry): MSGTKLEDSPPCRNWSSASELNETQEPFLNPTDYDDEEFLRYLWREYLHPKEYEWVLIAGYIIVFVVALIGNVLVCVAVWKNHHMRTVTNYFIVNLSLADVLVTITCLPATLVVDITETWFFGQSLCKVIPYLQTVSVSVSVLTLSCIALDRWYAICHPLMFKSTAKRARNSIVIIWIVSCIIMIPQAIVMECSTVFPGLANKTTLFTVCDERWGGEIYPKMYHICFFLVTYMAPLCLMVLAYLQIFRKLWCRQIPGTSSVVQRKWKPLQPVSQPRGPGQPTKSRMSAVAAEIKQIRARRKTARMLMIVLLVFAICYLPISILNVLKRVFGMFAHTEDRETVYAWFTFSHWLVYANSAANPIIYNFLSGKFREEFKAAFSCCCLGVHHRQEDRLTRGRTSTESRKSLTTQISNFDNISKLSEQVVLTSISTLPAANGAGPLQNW
The assay can be described thus: Antagonist activity at human Gq-coupled HCRTR2 expressed in CHOK1 cells assessed as inhibition in Orexin A-induced beta-arrestin 2 recruitment at 20 uM incubated for 30 mins followed by Orexin A addition and measured after 90 or 180 mins by pathhunter beta-arrestin assay relative to control. In kind it is cell-based. A digest of the protocol: as §1

The target in assay [7] is T4, Neuropeptide S receptor (Homo sapiens) (UniProt Q6W5P4).
T4 sequence (whole entry): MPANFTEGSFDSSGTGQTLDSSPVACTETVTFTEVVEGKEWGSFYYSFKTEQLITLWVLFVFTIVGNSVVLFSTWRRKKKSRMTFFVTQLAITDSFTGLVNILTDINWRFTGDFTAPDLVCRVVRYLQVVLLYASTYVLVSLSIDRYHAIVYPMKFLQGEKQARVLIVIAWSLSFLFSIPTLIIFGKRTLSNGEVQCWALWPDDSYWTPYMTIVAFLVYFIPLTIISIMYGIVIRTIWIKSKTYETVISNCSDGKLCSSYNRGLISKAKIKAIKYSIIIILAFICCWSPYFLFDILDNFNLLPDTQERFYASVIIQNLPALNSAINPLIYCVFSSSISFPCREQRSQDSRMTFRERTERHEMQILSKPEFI
The assay can be described thus: Antagonist activity at human Gq-coupled NPSR1b expressed in human U2OS cells assessed as inhibition in neuropeptide S-induced beta-arrestin 2 recruitment at 20 uM incubated for 30 mins followed by neuropeptide S addition and measured after 90 or 180 mins by pathhunter beta-arrestin assay relative to control. The class given is cell-based. The gist of the method: as §1

Assay [8] addresses T5, Prolactin-releasing peptide receptor (Homo sapiens) (UniProt P49683).
T5 sequence (whole entry): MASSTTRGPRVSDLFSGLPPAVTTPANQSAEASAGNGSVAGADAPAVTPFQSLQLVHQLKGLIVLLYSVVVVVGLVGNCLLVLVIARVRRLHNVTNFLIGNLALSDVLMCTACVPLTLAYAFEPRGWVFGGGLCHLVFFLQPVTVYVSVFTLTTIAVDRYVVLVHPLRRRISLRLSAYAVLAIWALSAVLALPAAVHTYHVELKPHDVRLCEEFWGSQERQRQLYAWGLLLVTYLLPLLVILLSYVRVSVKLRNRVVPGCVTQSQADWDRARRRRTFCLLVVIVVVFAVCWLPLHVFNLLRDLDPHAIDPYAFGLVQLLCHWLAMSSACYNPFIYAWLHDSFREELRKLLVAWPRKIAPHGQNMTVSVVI
The assay can be described thus: Antagonist activity at human Gq-coupled PRLHR expressed in CHOK1 cells assessed as inhibition in prolactin releasing peptide (1 to 31)-induced beta-arrestin 2 recruitment at 20 uM incubated for 30 mins followed by prolactin releasing peptide (1 to 31) addition and measured after 90 or 180 mins by pathhunter beta-arrestin assay relative to control. The class given is cell-based. A digest of the protocol:
as §1

The next assay has as its target Prostacyclin receptor (Homo sapiens, UniProt P43119). The assay can be described thus: Antagonist activity at human Gs-coupled PTGIR assessed as inhibition in beraprost-induced beta-arrestin 2 recruitment at 20 uM incubated for 30 mins followed by beraprost- addition and measured after 90 or 180 mins by pathhunter beta-arrestin assay relative to control. A digest of the protocol:
as §1

In assay [9] the target is Histamine H1 receptor (Homo sapiens) (UniProt P35367). The conditions noted are these: at 20 µM.
Histamine H1 receptor (Homo sapiens), sequence (P35367 whole entry): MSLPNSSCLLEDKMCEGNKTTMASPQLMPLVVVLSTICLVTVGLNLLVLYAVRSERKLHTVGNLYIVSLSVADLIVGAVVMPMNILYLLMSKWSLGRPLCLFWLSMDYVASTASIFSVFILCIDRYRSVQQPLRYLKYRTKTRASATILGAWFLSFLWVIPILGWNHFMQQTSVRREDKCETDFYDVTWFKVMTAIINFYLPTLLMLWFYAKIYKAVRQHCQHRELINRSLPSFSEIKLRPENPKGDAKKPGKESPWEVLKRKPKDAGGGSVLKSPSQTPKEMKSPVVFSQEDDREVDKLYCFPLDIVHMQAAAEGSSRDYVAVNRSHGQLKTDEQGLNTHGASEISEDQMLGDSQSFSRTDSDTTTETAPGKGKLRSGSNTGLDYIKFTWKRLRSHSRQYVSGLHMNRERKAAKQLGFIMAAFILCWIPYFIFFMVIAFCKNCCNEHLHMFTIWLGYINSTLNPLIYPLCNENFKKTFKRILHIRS
Assay [10] relates to Mus musculus. The assay can be described thus: Suppression of drug-induced cocaine-seeking behavior in C57BL/6J mouse assessed as reduction in morphine-conditioned place preference at 60 nmol, icv administered 20 mins prior to behavioral morphine addition measured twice weekly for 7 weeks. In kind it is functional, organism-based. Conditions: in the assay text read “morphine-seeking” for “cocaine-seeking”. The gist of the method: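 Male C57BL/6J mice, 7–11 weeks, 20–33 g. Three-compartment counterbalanced place conditioning. Test agent given i.c.v. in 10% Solutol HS 15/90% saline, 20 min before morphine (10 mg/kg i.p., in 0.9% saline). Mice then confined 40 min in the paired outer chamber. Saline i.p. conditioning in the opposite chamber followed 4 h later. Preference was scored in a 30 min automated test. n = 16–30/group; two-way ANOVA with Tukey post hoc.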

In assay [11] the test system is Mus musculus. The assay can be described thus: Suppression of drug-induced morphine-seeking behavior in C57BL/6J mouse assessed as reduction in stress-induced reinstatement of morphine-CPP at 60 nmol, icv administered 15 mins prior to testing by forced swim test.

D(2) dopamine receptor (Homo sapiens), sequence (P14416 whole entry): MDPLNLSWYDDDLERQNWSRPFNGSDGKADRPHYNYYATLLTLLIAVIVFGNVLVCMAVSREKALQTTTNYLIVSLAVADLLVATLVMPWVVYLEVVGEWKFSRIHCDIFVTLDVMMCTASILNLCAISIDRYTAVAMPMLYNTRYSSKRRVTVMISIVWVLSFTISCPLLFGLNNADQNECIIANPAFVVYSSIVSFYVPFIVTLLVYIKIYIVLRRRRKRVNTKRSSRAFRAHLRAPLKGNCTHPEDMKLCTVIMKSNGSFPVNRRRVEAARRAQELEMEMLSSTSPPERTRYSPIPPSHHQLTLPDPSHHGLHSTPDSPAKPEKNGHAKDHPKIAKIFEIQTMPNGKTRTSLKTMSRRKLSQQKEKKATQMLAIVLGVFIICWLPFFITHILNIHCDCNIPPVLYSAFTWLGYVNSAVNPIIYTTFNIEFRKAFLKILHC
C-C chemokine receptor type 8, sequence (P51685 whole entry): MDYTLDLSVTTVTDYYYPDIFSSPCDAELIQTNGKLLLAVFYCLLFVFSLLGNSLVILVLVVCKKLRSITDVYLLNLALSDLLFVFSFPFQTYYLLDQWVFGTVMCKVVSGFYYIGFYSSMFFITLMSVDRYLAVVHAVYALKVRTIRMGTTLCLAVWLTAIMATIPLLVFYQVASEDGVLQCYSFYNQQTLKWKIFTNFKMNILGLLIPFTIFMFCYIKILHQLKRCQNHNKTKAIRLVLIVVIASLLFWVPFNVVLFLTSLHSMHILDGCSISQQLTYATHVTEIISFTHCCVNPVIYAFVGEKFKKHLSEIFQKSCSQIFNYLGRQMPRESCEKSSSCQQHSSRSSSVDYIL
Prostacyclin receptor, sequence (P43119 whole entry): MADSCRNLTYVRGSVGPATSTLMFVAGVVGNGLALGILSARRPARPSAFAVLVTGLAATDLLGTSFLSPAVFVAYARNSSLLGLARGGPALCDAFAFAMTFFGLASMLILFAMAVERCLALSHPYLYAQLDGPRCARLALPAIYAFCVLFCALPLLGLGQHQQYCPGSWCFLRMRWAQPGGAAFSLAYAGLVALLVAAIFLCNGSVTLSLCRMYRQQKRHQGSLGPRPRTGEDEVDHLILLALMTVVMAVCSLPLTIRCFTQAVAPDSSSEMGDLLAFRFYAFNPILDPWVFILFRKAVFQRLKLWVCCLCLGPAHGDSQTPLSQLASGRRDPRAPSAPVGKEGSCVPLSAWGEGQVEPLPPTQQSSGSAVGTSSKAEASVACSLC
Cannabinoid receptor 1, sequence (P21554 whole entry): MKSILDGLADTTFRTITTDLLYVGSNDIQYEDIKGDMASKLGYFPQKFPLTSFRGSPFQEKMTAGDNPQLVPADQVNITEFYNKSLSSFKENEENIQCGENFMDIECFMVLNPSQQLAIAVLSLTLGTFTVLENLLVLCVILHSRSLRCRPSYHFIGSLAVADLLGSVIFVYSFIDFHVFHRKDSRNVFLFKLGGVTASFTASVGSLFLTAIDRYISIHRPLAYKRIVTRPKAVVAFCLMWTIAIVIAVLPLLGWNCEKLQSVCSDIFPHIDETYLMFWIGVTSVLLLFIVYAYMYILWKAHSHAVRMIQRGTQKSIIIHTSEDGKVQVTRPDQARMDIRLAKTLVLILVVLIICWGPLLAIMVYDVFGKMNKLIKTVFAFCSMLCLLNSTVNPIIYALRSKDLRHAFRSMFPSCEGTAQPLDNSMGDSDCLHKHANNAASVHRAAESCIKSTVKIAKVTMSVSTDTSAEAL
C-X-C chemokine receptor type 4 (Homo sapiens), sequence (P61073 whole entry): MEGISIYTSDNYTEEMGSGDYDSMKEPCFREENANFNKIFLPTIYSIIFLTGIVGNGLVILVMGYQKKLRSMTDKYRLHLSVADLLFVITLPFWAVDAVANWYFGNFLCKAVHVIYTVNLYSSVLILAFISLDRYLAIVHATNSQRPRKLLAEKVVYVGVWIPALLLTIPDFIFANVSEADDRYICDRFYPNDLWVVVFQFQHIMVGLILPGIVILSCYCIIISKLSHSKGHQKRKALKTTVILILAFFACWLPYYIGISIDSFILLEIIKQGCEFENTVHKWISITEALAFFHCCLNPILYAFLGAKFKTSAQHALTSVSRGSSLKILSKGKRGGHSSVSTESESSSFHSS
Cannabinoid receptor 2, sequence (P34972 whole entry): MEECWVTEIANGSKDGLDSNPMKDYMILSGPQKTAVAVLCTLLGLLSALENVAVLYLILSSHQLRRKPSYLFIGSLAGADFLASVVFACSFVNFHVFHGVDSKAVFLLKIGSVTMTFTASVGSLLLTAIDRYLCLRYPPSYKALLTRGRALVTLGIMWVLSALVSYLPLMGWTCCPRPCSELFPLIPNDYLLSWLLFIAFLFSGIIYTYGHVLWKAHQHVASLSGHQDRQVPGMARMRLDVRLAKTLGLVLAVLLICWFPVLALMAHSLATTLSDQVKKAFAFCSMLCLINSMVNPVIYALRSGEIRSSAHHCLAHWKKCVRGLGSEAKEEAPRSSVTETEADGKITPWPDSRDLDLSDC

As for `CC[C@@]12C=C(C(=O)OC)n3c(c(c4ccccc43)CCN(/C=C/C(=O)OC)CCC1)[C@@H]2c1ccc(O)cc1`, the inhibition in assay [1] came out at 65%; in [2] it was 67%; on Cannabinoid receptor 1, 26%; at Cannabinoid receptor 2, 39%; in [3] it was 40%; in assay [4], 11%. For the same molecule, the inhibition in assay [5] worked out at 35%; in assay [6] it was 10%; in assay [7] it was 24%; in assay [8] it was 70%; at Prostacyclin receptor it was 84%; in [9], 16%.

`CC[C@@]1(CC(=O)OC)CCCN2CC[C@]3(O)C(=Nc4ccccc43)[C@@H]21`: the inhibition was 17% in assay [1]; 24% in assay [2]; 4% on Cannabinoid receptor 1; 2% at Cannabinoid receptor 2; -9% in assay [3]; 0% in [4]. The inhibition in assay [5] is -2%; in assay [6], -4%; in [8] it was 26%; at Prostacyclin receptor, 22%; in assay [9], 8%.

As for `CC[C@]12CCCN3CCc4c(n(c5ccccc45)[C@@](O)(C(=O)OC)C1)[C@@H]32`, the inhibition in assay [1] was 8%; in assay [2], -8%; at Cannabinoid receptor 1, 0%; on Cannabinoid receptor 2 it was 11%; in assay [3] it was 10%; in [4] it was -10%. Further, the inhibition in assay [5] was 3%; in [6], 9%; in assay [8] it was 3%; on Prostacyclin receptor, -3%; in assay [9], 5%. Further, the result in the assay on Mus musculus [10] and in the assay on Mus musculus [11] was inactive.

Take `COC(=O)[C@@H]1[C@H]2C[C@H]3c4[nH]c5ccccc5c4CCN3C[C@@H]2CC[C@@H]1O`: the inhibition turned out to be 5% in assay [1]; 4% in assay [2]; 35% on Cannabinoid receptor 1; 20% on Cannabinoid receptor 2; 21% in assay [3]; 102% in [4]. The inhibition was 8% in [5]; 9% in assay [6]; -3% in assay [7]; 1% in assay [8]; 8% on Prostacyclin receptor.

With `CC[C@]12CCCN3CC[C@]4(C(=O)c5ccccc5N4C(=O)C1)[C@@H]32`, the inhibition in assay [1] is 6%; in assay [2], 22%; at Cannabinoid receptor 1, 0%; at Cannabinoid receptor 2, 13%; in [3], -10%; in assay [4] it was -5%. In addition, the inhibition in assay [5] is 5%; in assay [6], 16%; in [7] it was -10%; in assay [8], -7%; on Prostacyclin receptor, 22%; in [9], -3%.

For `CC[C@@]1(CC(=O)NC2CCCC2)CCCN2CCc3c([nH]c4ccccc34)[C@@H]21`, the inhibition in assay [1] is 28%; in assay [2], 43%; at Cannabinoid receptor 1, 1%; at Cannabinoid receptor 2 it was 17%; in [3] it was 4%; in assay [4], 98%. In addition, the inhibition in assay [5] was 2%; in assay [6] it was 8%; in assay [8], 18%; on Prostacyclin receptor, 41%; in [9], 21%.
